Test results as given in ChEMBL document CHEMBL2150991, “Synthesis of novel N-branched acyclic nucleoside phosphonates as potent and selective inhibitors of human, Plasmodium falciparum and Plasmodium vivax 6-oxopurine phosphoribosyltransferases” (J Med Chem, 2012).
≈ marks a conversion by molar mass, not a printed value.

Key:
[1] = Inhibition of Plasmodium vivax HGPRT using Prib-PP as substrate by spectrophotometric assay in presence of guanine
How it was run: (§1)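 Continuous spectrophotometric assay at 25 °C in 0.1 M Tris-HCl, 10 mM MgCl₂, pH 7.4. PRib-PP is the variable substrate. Guanine is held fixed at a saturating 60 μM. Values are apparent Ki, since only one concentration of the second substrate was used. Each was calculated from Km(app) = Km(1 + [I]/Ki(app)).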

[2] = Cytotoxicity against cat CRFK cells; format: cell-based, Felis catus
[3] = Cytotoxicity against human HEL cells; format: cell-based
L1210 = experiment: Cytostatic activity against mouse L1210 cells; format: ADME, cell-based
[4] = Inhibition of Plasmodium falciparum recombinant HGPRT expressed in Escherichia coli using Prib-PP as substrate by spectrophotometric assay in presence of guanine; how it was run: as §1
[5] = Cytotoxicity african green monkey Vero cells; format: cell-based; conditions: chlorocebus sabaeus
CCRF-CEM = experiment: Cytostatic activity against human CCRF-CEM cells; format: ADME, cell-based
[6] = Cytostatic activity against human HeLaS3 cells; format: ADME, cell-based; conditions: hela s3
[7] = molecular target: T1, Hypoxanthine-guanine phosphoribosyltransferase (Homo sapiens, UniProt P00492); experiment: Inhibition of human HGPRT using Prib-PP as substrate by spectrophotometric assay in presence of guanine; how it was run: as §1
T1 sequence (P00492 whole entry): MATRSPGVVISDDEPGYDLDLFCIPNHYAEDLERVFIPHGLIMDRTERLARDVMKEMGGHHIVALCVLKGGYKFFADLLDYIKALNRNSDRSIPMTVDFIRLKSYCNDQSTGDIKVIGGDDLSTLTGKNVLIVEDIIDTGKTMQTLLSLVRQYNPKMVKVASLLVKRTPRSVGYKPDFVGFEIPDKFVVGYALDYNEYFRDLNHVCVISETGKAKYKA

HL-60 = experiment: Cytostatic activity against human HL60 cells; format: ADME, cell-based

SMILES | Ki [1] [nM] | CC50 [2] [µg/mL] | CC50 [3] [µg/mL] | Activity (L1210) | Ki [4] [nM] | CC50 [5] [µg/mL] | Activity (CCRF-CEM) | Activity [6] | Ki [7] [nM] | Activity (HL-60)
CCOC(=O)CN(CCn1cnc2c(=O)[nH]c(N)nc21)CCP(=O)(O)O | 1500 | > 100 | > 100 | Non-toxic | 1700 | > 100 | Non-toxic | Non-toxic | 100 | Non-toxic
COC(=O)CCN(CCn1cnc2c(=O)[nH]c(N)nc21)CCP(=O)(O)O | 4000 | > 100 | > 100 | Non-toxic | 100 | > 100 | Non-toxic | Non-toxic | 500 | Non-toxic
COC(=O)CCCN(CCn1cnc2c(=O)[nH]c(N)nc21)CCP(=O)(O)O | > 200000 | > 100 | > 100 | Non-toxic | 1300 | > 100 | Non-toxic | Non-toxic | 100 | Non-toxic
N#CCN(CCn1cnc2c(=O)[nH]c(N)nc21)CCP(=O)(O)O | – | > 100 | 53 (≈ 155 µM) | Non-toxic | – | > 100 | Non-toxic | Non-toxic | – | Non-toxic
N#CCCN(CCn1cnc2c(=O)[nH]c(N)nc21)CCP(=O)(O)O | 300 | > 100 | > 100 | Non-toxic | 200 | > 100 | Non-toxic | Non-toxic | 70 | Non-toxic
N#CCCCN(CCn1cnc2c(=O)[nH]c(N)nc21)CCP(=O)(O)O | 8000 | > 100 | > 100 | Non-toxic | 4000 | > 100 | Non-toxic | Non-toxic | 600 | Non-toxic
Nc1nc2c(ncn2CCN(CCP(=O)(O)O)CC(=O)O)c(=O)[nH]1 | 28000 | > 100 | > 100 | Non-toxic | 700 | > 100 | Non-toxic | Non-toxic | 1400 | Non-toxic
Nc1nc2c(ncn2CCN(CCC(=O)O)CCP(=O)(O)O)c(=O)[nH]1 | 50 | > 100 | > 100 | Non-toxic | 200 | > 100 | Non-toxic | Non-toxic | 150 | Non-toxic
Nc1nc2c(ncn2CCN(CCCC(=O)O)CCP(=O)(O)O)c(=O)[nH]1 | 25000 | > 100 | > 100 | Non-toxic | – | > 100 | Non-toxic | Non-toxic | 100 | Non-toxic
Nc1nc2c(ncn2CCN(CCP(=O)(O)O)CCP(=O)(O)O)c(=O)[nH]1 | 900 | > 100 | > 100 | Non-toxic | 300 | > 100 | Non-toxic | Non-toxic | 200 | Non-toxic
CCOC(=O)CN(CCn1cnc2c(=O)[nH]cnc21)CCP(=O)(O)O | 11000 | > 100 | > 100 | Non-toxic | 1900 | > 100 | Non-toxic | Non-toxic | 2600 | Non-toxic
COC(=O)CCN(CCn1cnc2c(=O)[nH]cnc21)CCP(=O)(O)O | 21000 | > 100 | > 100 | Non-toxic | 100 | > 100 | Non-toxic | Non-toxic | > 200000 | Non-toxic
COC(=O)CCCN(CCn1cnc2c(=O)[nH]cnc21)CCP(=O)(O)O | > 250000 | > 100 | > 100 | Non-toxic | ≥ 220000 | > 100 | Non-toxic | Non-toxic | 22000 | Non-toxic
N#CCN(CCn1cnc2c(=O)[nH]cnc21)CCP(=O)(O)O | 47000 | > 100 | > 100 | Non-toxic | ≥ 250000 | > 100 | Non-toxic | Non-toxic | 35000 | Non-toxic
N#CCCN(CCn1cnc2c(=O)[nH]cnc21)CCP(=O)(O)O | 700 | > 100 | > 100 | Non-toxic | 200 | > 100 | Non-toxic | Non-toxic | 2400 | Non-toxic
N#CCCCN(CCn1cnc2c(=O)[nH]cnc21)CCP(=O)(O)O | > 230000 | > 100 | > 100 | Non-toxic | 6000 | > 100 | Non-toxic | Non-toxic | 29000 | Non-toxic
O=C(O)CN(CCn1cnc2c(=O)[nH]cnc21)CCP(=O)(O)O | 178000 | > 100 | > 100 | Non-toxic | – | > 100 | Non-toxic | Non-toxic | 32000 | Non-toxic
O=C(O)CCN(CCn1cnc2c(=O)[nH]cnc21)CCP(=O)(O)O | 41000 | > 100 | > 100 | Non-toxic | 400 | > 100 | Non-toxic | Non-toxic | > 240000 | Non-toxic
O=C(O)CCCN(CCn1cnc2c(=O)[nH]cnc21)CCP(=O)(O)O | 1600 | > 100 | > 100 | Non-toxic | ≥ 210000 | > 100 | Non-toxic | Non-toxic | 5400 | Non-toxic
O=c1[nH]cnc2c1ncn2CCN(CCO)CCP(=O)(O)O | 21000 | > 100 | > 100 | Non-toxic | 2600 | > 100 | Non-toxic | Non-toxic | 5500 | Non-toxic
O=c1[nH]cnc2c1ncn2CCN(CCP(=O)(O)O)CCP(=O)(O)O | 13000 | > 100 | > 100 | Non-toxic | – | > 100 | Non-toxic | Non-toxic | 3000 | Non-toxic
Nc1nc2c(ncn2CCN(CCO)CCP(=O)(O)O)c(=O)[nH]1 | 1400 | – | > 100 | Non-toxic | 200 | – | Non-toxic | Non-toxic | 70 | Non-toxic
Nc1nc2c(ncn2CCNCCP(=O)(O)O)c(=O)[nH]1 | 11000 | – | > 100 | Non-toxic | 16000 | – | Non-toxic | Non-toxic | – | Non-toxic
O=c1[nH]cnc2c1ncn2CCNCCP(=O)(O)O | ≥ 250000 | – | > 100 | Non-toxic | ≥ 200000 | – | Non-toxic | Non-toxic | – | Non-toxic
